Assay results from BindingDB's records for doi:10.1016/j.ejmech.2008.02.028 (Institute of Chemical Technology, 2008).
pIC50: −log10 of the molar value.

Molecular target: Glutathione hydrolase 1 proenzyme (Homo sapiens, UniProt P19440)
Experiment: Inhibition of gamma-glutamyltranspeptidase by colorimetric assay
Summary of the method: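 Colorimetric read-out at 405 nm by a standard procedure. IC50 is the […] giving 50% inhibition of enzyme activity. Values are the average of three independent experiments (n = 3).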

Chain of Glutathione hydrolase 1 proenzyme (P19440 1-380 limits assumed): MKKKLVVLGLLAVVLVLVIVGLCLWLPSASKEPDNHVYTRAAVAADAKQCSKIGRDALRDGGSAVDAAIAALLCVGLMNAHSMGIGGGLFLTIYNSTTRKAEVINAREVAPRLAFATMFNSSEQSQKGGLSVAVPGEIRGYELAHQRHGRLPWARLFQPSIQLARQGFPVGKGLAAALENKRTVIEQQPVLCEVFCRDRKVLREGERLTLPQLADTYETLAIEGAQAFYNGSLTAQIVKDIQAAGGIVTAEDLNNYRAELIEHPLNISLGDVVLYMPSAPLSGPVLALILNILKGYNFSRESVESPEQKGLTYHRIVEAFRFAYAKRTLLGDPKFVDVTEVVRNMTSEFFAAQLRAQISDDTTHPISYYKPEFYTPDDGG
Chain of Glutathione hydrolase 1 proenzyme (P19440 381-569 limits assumed): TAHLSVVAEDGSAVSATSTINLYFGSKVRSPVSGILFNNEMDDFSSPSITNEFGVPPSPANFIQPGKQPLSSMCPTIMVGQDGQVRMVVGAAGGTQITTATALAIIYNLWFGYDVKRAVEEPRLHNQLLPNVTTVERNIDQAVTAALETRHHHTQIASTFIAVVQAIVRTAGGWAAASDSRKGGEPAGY

SMILES	pIC50
CNC(=O)C1=C(C)C2Sc3ccccc3N=C2C(C(=O)NC)C1c1ccc2c(c1)OCO2 (configuration not stated) [2-(1,3-Benzodioxol-5-yl)-N,N',4-trimethyl-2,10-dihydro-1H-phenothiazine-1,3-dicarboxamide]	< 4.52
CNC(=O)C1=C(C)C2Sc3ccccc3N=C2C(C(=O)NC)C1c1ccccc1OC (configuration not stated) [2-(2-Methoxyphenyl)-N,N',4-trimethyl-2,10-dihydro-1H-phenothiazine-1,3-dicarboxamide]	< 4.52
